Data as given in ChEMBL document CHEMBL1649213, “The arabinosyltransferase EmbC is inhibited by ethambutol in Mycobacterium tuberculosis” (2009).
Converted amounts (≈) assume the structure as drawn.

Tests used:
Type in all cases: functional
[1] = test system: Mycobacterium tuberculosis; assay: Antimicrobial activity against Mycobacterium tuberculosis embA V280M gene after 48 hrs by agar proportion method
[2] = test system: Mycobacterium tuberculosis; assay: Antimicrobial activity against Mycobacterium tuberculosis harboring Mycobacterium smegmatis embB gene after 48 hrs by agar proportion method
[3] = test system: Mycobacterium tuberculosis; assay: Antimicrobial activity against Mycobacterium tuberculosis harboring Mycobacterium smegmatis embB M292L mutant gene after 48 hrs by agar proportion method
[4] = test system: Mycobacterium tuberculosis; assay: Antimicrobial activity against Mycobacterium tuberculosis harboring Mycobacterium smegmatis embB M292I mutant gene after 48 hrs by agar proportion method
[5] = test system: Mycobacterium tuberculosis; assay: Antimicrobial activity against Mycobacterium tuberculosis harboring Mycobacterium smegmatis embB M292V mutant gene after 48 hrs by agar proportion method
[6] = test system: Mycobacterium tuberculosis; assay: Antimicrobial activity against Mycobacterium tuberculosis expressing EmbC M300L mutant gene after 48 hrs
Procedure, shortened: (§1)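 Spot test: 20 µl exponential-phase culture spotted on 7H10 agar plus 10% OADC with EMB 0 to 128 µg/ml. Incubated at 37°C for 10 to 30 days, and growth scored against the drug-free lawn. MIC taken as the highest EMB concentration allowing growth.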

[7] = test system: Mycobacterium tuberculosis; assay: Antimicrobial activity against Mycobacterium tuberculosis expressing EmbC M300L mutant gene after 48 hrs by agar proportion method
[8] = test system: Mycobacterium tuberculosis; assay: Antimicrobial activity against Mycobacterium tuberculosis expressing EmbC M300I mutant gene after 48 hrs; procedure, shortened: as §1
[9] = test system: Mycobacterium tuberculosis; assay: Antimicrobial activity against Mycobacterium tuberculosis expressing EmbC M300I mutant gene after 48 hrs by agar proportion method
[10] = test system: Mycobacterium tuberculosis; assay: Antimicrobial activity against Mycobacterium tuberculosis expressing EmbC M300V mutant gene after 48 hrs; procedure, shortened: as §1
[11] = test system: Mycobacterium tuberculosis; assay: Antimicrobial activity against Mycobacterium tuberculosis expressing EmbC M300V mutant gene after 48 hrs by agar proportion method
[12] = test system: Mycobacterium tuberculosis; assay: Antimicrobial activity against Mycobacterium tuberculosis expressing EmbC T270I mutant gene after 48 hrs; procedure, shortened: as §1
[13] = test system: Mycobacterium tuberculosis; assay: Antimicrobial activity against Mycobacterium tuberculosis expressing EmbC T270I mutant gene after 48 hrs by agar proportion method
[14] = test system: Mycobacterium tuberculosis; assay: Antimicrobial activity against Mycobacterium tuberculosis expressing EmbC D249G mutant gene after 48 hrs; procedure, shortened: as §1
[15] = test system: Mycobacterium tuberculosis; assay: Antimicrobial activity against Mycobacterium tuberculosis expressing EmbC D249G mutant gene after 48 hrs by agar proportion method
Procedure, shortened: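 Agar proportion method: 10^4 CFU plated on 7H10-OADC with EMB or drug-free, and colonies counted after 4 weeks. MIC99 is the lowest concentration at which <1% of cells formed colonies.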

[16] = test system: Mycobacterium tuberculosis; assay: Ratio of MIC for Mycobacterium tuberculosis expressing wild type EmbC gene to MIC for Mycobacterium tuberculosis expressing EmbC D249G mutant gene

## CC[C@@H](CO)NCCN[C@@H](CC)CO [ETHAMBUTOL]
[1]
  MIC: 4 µg/mL (≈ 19.6 µM)
[2]
  MIC: 8 µg/mL (≈ 39.2 µM)
[3]
  MIC: 8 µg/mL (≈ 39.2 µM)
[4]
  MIC: 3 µg/mL (≈ 14.7 µM)
[5]
  MIC: 3 µg/mL (≈ 14.7 µM)
[6]
  MIC: 0.5 µg/mL (≈ 2.45 µM)
[7]
  MIC90: 0.5 µg/mL (≈ 2.45 µM)
[8]
  MIC: <3 µg/mL
[9]
  MIC90: 1 µg/mL (≈ 4.89 µM)
[10]
  MIC: 0.5 µg/mL (≈ 2.45 µM)
[11]
  MIC90: <0.5 µg/mL
[12]
  MIC: 4 µg/mL (≈ 19.6 µM)
[13]
  MIC90: 1 µg/mL (≈ 4.89 µM)
[14]
  MIC: 0.5 µg/mL (≈ 2.45 µM)
[15]
  MIC90: <0.5 µg/mL
[16]
  Ratio: 6
